Measured values published in ChEMBL document CHEMBL1240321, “Cyclostreptin binds covalently to microtubule pores and lumenal taxoid binding sites” (Nat Chem Biol, 2007).
The source made the active and inactive calls. The calls are words filed in the database; no cut-off is given here.

Columns and labels:
[1] = test system: A2780; test: Induction of mitotic cell cycle arrest in human A2780 cells assessed as accumulation of cells at S phase at 100 nM after 24 hrs by flow cytometry (Rvb= 17.5%); type: functional
[2] = Displacement of [3H]discodermolide from microtubule assessed as bound radioligand level at 20 uM treated before radioligand addition by competitive binding assay
[3] = Binding affinity to microtubule at 30 uM after 30 mins by HPLC-MS analysis
[4] = Displacement of [3H]paclitaxel from microtubule assessed as bound radioligand level at 20 uM treated after radioligand addition by competitive binding assay
[5] = Induction of mitotic cell cycle arrest in potoroo PtK2 cells assessed as accumulation of cells at G1/G0 phase at 2 uM after 7 hrs by flow cytometry (Rvb= 60%); type: functional, Potorous tridactylus
[6] = Induction of mitotic cell cycle arrest in potoroo PtK2 cells assessed as accumulation of cells at G1/G0 phase at 5 uM treated for 7 hrs, washed followed by 48 hrs incubation by flow cytometry (Rvb= 65.8%); type: functional, Potorous tridactylus
[7] = test system: A549; test: Induction of mitotic cell cycle arrest in human A549 cells assessed as accumulation of cells at SubG1 phase at 100 nM after 24 hrs by flow cytometry (Rvb= 25%); type: functional
[8] = test system: A2780; test: Induction of mitotic cell cycle arrest in human A2780 cells assessed as accumulation of cells at G1/G0 phase at 100 nM after 24 hrs by flow cytometry (Rvb= 60%); type: functional
[9] = Induction of micronucleation in potoroo PtK2 cells at 10 uM after 7 hrs by flow cytometry; type: functional, Potorous tridactylus
[10] = Induction of mitotic cell cycle arrest in potoroo PtK2 cells assessed as accumulation at S phase at 2 uM treated for 7 hrs, washed followed by 48 hrs incubation by flow cytometry (Rvb= 10.7%); type: functional, Potorous tridactylus
[11] = test system: A549; test: Induction of mitotic cell cycle arrest in human A549 cells assessed as accumulation of cells at G1/G0 phase at 100 nM after 24 hrs by flow cytometry (Rvb= 39.2%); type: functional
[12] = test system: A2780; test: Cytotoxicity against human A2780 cells; type: functional, cell-based
[13] = Induction of micronucleation in potoroo PtK2 cells at 2 uM after 7 hrs by flow cytometry; type: functional, Potorous tridactylus
[14] = Displacement of [3H]paclitaxel from microtubule assessed as bound radioligand level at 20 uM treated before radioligand addition by competitive binding assay
[15] = test system: A549; test: Induction of mitotic cell cycle arrest in human A549 cells assessed as accumulation of cells at G2+M phase at 100 nM after 24 hrs by flow cytometry (Rvb= 19.6%); type: functional
[16] = test system: A549; test: Binding affinity to beta-tubulin in human A549 cells at 1 uM after 24 hrs by HPLC analysis; type: cell-based
Method in brief: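 A549 monolayers exposed 24 h to 1 µM ligand or 0.1% DMSO. Tubulin purified from homogenate supernatant by one-step DEAE ion exchange (0.4 M KCl load, 0.8 M KCl elution) to 90% purity. Tryptic or chymotryptic digests analysed by HPLC-MRM with Q3 at m/z 249.0. Adduct fraction estimated from the areas of modified and unmodified peptide peaks.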

[17] = Cytotoxicity against human A2780-1A9 cells; type: functional, cell-based
[18] = Induction of mitotic cell cycle arrest in potoroo PtK2 cells assessed as accumulation of cells at G1/G0 phase at 2 uM treated for 7 hrs, washed followed by 16 hrs incubation by flow cytometry (Rvb= 59%); type: functional, Potorous tridactylus
[19] = Induction of mitotic cell cycle arrest in human A2780AD cells assessed as accumulation of cells at SubG1 phase at 100 nM after 24 hrs by flow cytometry (Rvb= 4.1%); type: functional, A2780 ADR
[20] = test system: PtK2; test: Induction of micronucleation in potoroo PtK2 cells at 10 uM after 7 hrs by flow cytometry; settings: Potorous tridactylus
[21] = Induction of mitotic cell cycle arrest in potoroo PtK2 cells assessed as accumulation of cells at SubG1 phase at 2 uM treated for 7 hrs, washed followed by 48 hrs incubation by flow cytometry (Rvb= 1.1%); type: functional, Potorous tridactylus
[22] = Induction of mitotic cell cycle arrest in potoroo PtK2 cells assessed as accumulation at S phase at 2 uM treated for 7 hrs, washed followed by 16 hrs incubation by flow cytometry (Rvb= 16%); type: functional, Potorous tridactylus
[23] = Induction of mitotic cell cycle arrest in human A2780AD cells assessed as accumulation of cells at S phase at 100 nM after 24 hrs by flow cytometry (Rvb= 16.2%); type: functional, A2780 ADR
[24] = Induction of mitotic cell cycle arrest in potoroo PtK2 cells assessed as accumulation at 100 nM after 24 hrs by flow cytometry (Rvb= 26.3%)
[25] = Induction of micronucleation in potoroo PtK2 cells at 5 uM after 7 hrs by flow cytometry; type: functional, Potorous tridactylus
[26] = Induction of mitotic cell cycle arrest in potoroo PtK2 cells assessed as accumulation of cells at G1/G0 phase at 5 uM after 7 hrs by flow cytometry (Rvb= 60%); type: functional, Potorous tridactylus
[27] = test system: A2780; test: Induction of mitotic cell cycle arrest in human A2780 cells assessed as accumulation of cells at SubG1 phase at 100 nM after 24 hrs by flow cytometry (Rvb= 2.5%); type: functional
[28] = Induction of mitotic cell cycle arrest in potoroo PtK2 cells assessed as accumulation of cells at SubG1 phase at 2 uM after 7 hrs by flow cytometry (Rvb= 2.4%); type: functional, Potorous tridactylus
[29] = test system: PtK2; test: Induction of micronucleation in potoroo PtK2 cells at 5 uM treated for 7 hrs followed by compound washout measured after 48 hrs by flow cytometry; type: functional, cell-based; settings: Potorous tridactylus
[30] = Binding affinity to microtubule
[31] = Cytotoxicity against human 1A9PTX22 cells; type: functional, cell-based; settings: 1A9/ptx-22
[32] = Induction of mitotic cell cycle arrest in potoroo PtK2 cells assessed as accumulation of cells at G1/G0 phase at 2 uM treated for 7 hrs, washed followed by 48 hrs incubation by flow cytometry (Rvb= 65.8%); type: functional, Potorous tridactylus
[33] = Induction of mitotic cell cycle arrest in potoroo PtK2 cells assessed as accumulation at S phase at 5 uM after 7 hrs by flow cytometry (Rvb= 15.5%); type: functional, Potorous tridactylus
[34] = Induction of mitotic cell cycle arrest in potoroo PtK2 cells assessed as accumulation of cells at G1/G0 phase at 100 nM after 24 hrs by flow cytometry (Rvb= 60.8%); type: functional, Potorous tridactylus
[35] = test system: A549; test: Cytotoxicity against human A549 cells; type: functional, cell-based
[36] = test system: PtK2; test: Induction of microtubule bundle formation in potoroo PtK2 cells at 2 uM treated for 7 hrs followed by compound washout measured after 48 hrs by flow cytometry; type: cell-based; settings: Potorous tridactylus
[37] = Induction of mitotic cell cycle arrest in potoroo PtK2 cells assessed as accumulation of cells at G1/G0 phase at 5 uM treated for 7 hrs, washed followed by 16 hrs incubation by flow cytometry (Rvb= 59%); type: functional, Potorous tridactylus
[38] = Induction of mitotic cell cycle arrest in potoroo PtK2 cells assessed as accumulation of cells at G2+M phase at 5 uM treated for 7 hrs, washed followed by 48 hrs incubation by flow cytometry (Rvb= 22.3%); type: functional, Potorous tridactylus

## CC1=C[C@H]2[C@@H](O)[C@H](C)[C@@H](O)[C@@H]2[C@H]2[C@@H]3C4=C5O[C@](C)(CC[C@@H](OC4=O)[C@H]5C)[C@@H]3C[C@@H]12 [CYCLOSTREPTIN]
[1]
  Activity: 10.6%
[2]
  Activity: 19%
[3]
  Activity: Active
[4]
  Activity: 60%
[5]
  Activity: 48%
[6]
  Activity: 9.4%
[7]
  Activity: 15%
[8]
  Activity: 12.1%
[9]
  Activity: 4%
[10]
  Activity: 10%
[11]
  Activity: 4%
[12]
  IC50: 43.5 nM
[13]
  Activity: 4%
[14]
  Activity: 25%
[15]
  Activity: 72%
[16]
  Activity: Active
[17]
  IC50: 44 nM
[18]
  Activity: 20.5%
[19]
  Activity: 16.4%
[20]
  Activity: 4%
[21]
  Activity: 7.1%
[22]
  Activity: 17%
[23]
  Activity: 6%
[24]
  Activity: 65%
[25]
  Activity: 4%
[26]
  Activity: 45.2%
[27]
  Activity: 16.3%
[28]
  Activity: 2.6%
[29]
  Activity: Active
[30]
  Kd: 49 nM
[31]
  IC50: 58 nM
[32]
  Activity: 8.7%
[33]
  Activity: 17.5%
[34]
  Activity: 18.5%
[35]
  IC50: 45.5 nM
[36]
  Activity: Active
[37]
  Activity: 18.5%
[38]
  Activity: 77.1%
